From ChEMBL document CHEMBL1142371, “Synthesis and biological evaluation of imidazol-2-one derivatives as potential antitumor agents” (Bioorg Med Chem, 2008)

What was measured:
[1] = system: HL-60; assay: Cytotoxicity against human HL60 cells after 48 hrs by MTT assay; type: functional, cell-based; settings: HL-60, 48 h
Outline: (§1)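 MTT read-out after 48 h drug exposure; MTT then added for a further 4 h at 37 °C, formazan dissolved in DMSO, absorbance at 570 nm. Triplicate wells in three independent experiments; IC50 = concentration giving 50% inhibition of cell viability, values are means of three experiments.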

[2] = Cytotoxicity against multidrug-resistant human K562R cells after 48 hrs by MTT assay; type: functional, cell-based; settings: K-562R; outline: as §1
[3] = system: PC-3; assay: Cytotoxicity against human PC3 cells after 48 hrs by MTT assay; type: functional, cell-based; settings: PC-3, 48 h; outline: as §1
[4] = Cytotoxicity against human ECA109 cells after 48 hrs by MTT assay; type: functional, cell-based; settings: ECa-109, 48 h; outline: as §1
[5] = system: A549; assay: Cytotoxicity against human A549 cells after 48 hrs by MTT assay; type: functional, cell-based; settings: A549, 48 h; outline: as §1
[6] = system: K562; assay: Cytotoxicity against human K562 cells after 48 hrs by MTT assay; type: functional, cell-based; settings: K562, 48 h; outline: as §1
[7] = system: MCF7; assay: Cytotoxicity against human MCF7 cells after 48 hrs by MTT assay; type: functional, cell-based; settings: MCF7, 48 h; outline: as §1
[8] = system: Bel-7402; assay: Cytotoxicity against human BEL-7402 cells after 48 hrs by MTT assay; type: functional, cell-based; settings: Bel-7402, 48 h; outline: as §1
[9] = system: CCRF S-180; assay: Antitumor activity in mouse xenografted with S180 cells assessed as inhibition of tumor growth at 15 mg/kg/day, im after 10 days; type: functional; settings: CCRF S-180, im, 240 h, route intramuscular
Outline: (§2)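 S-180 or H-22 cells expanded in mice for 10 days, then 2.5 × 10⁶ viable tumor cells per mouse injected subcutaneously into the armpit of female mice (9 per treated group, 18 negative controls). Compound given im once daily for 10 consecutive days; saline negative control, cyclophosphamide 30.0 mg/kg ip positive control. Tumors excised and weighed on day 10; inhibition rate = (C − T)/C × 100 from mean tumor weights.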

[10] = system: Mus musculus; assay: Effect on body weight in mouse bearing H22 cells at 5 mg/kg/day, im after 10 days; type: functional; settings: route intramuscular
Outline: (§3)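 Female tumor-bearing mice (S-180 or H-22, 2.5 × 10⁶ cells subcutaneously in armpit) dosed im once daily for 10 consecutive days; saline negative control. Initial and end body weights recorded per group.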

[11] = system: Mus musculus; assay: Effect on body weight in mouse bearing H22 cells at 20 mg/kg/day, im after 10 days; type: functional; settings: route intramuscular; outline: as §3
[12] = system: K562; assay: Cell cycle arrest in human K562 cells assessed as accumulation at G2/M phase at 0.01 uM after 48 hrs by flow cytometry; type: functional
Outline: (§4)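 K562 cells in exponential growth exposed 48 h to 0–1 µM compound. Cells washed twice in PBS, fixed in 70% ethanol at −20 °C, RNase-treated 1 h at 37 °C, stained with propidium iodide 30 min at 4 °C. DNA content by flow cytometry gives cell-cycle phase distribution and apoptotic fraction.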

[13] = system: K562; assay: Cell cycle arrest in human K562 cells assessed as accumulation at S phase at 0.01 uM after 48 hrs by flow cytometry; type: functional; outline: as §4
[14] = system: K562; assay: Induction of apoptosis in human K562 cells at 0.1 uM after 48 hrs by flow cytometry; type: functional; outline: as §4
[15] = system: K562; assay: Induction of apoptosis in human K562 cells at 1 uM after 48 hrs by flow cytometry; type: functional; outline: as §4
[16] = system: Mus musculus; assay: Effect on body weight in mouse bearing S180 cells at 15 mg/kg/day, im after 10 days; type: functional, CCRF S-180; settings: route intramuscular; outline: as §3
[17] = system: Mus musculus; assay: Antitumor activity in mouse xenografted with H22 cells assessed as inhibition of tumor growth at 5 mg/kg/day, im after 10 days; type: functional; settings: 240 h, route intramuscular; outline: as §2
[18] = system: Mus musculus; assay: Antitumor activity in mouse xenografted with H22 cells assessed as inhibition of tumor growth at 20 mg/kg/day, im after 10 days; type: functional; settings: 240 h, route intramuscular; outline: as §2
[19] = system: CCRF S-180; assay: animal or person; settings: Mus musculus, CCRF S-180, ip, 240 h, read-out: Inhibition
[20] = system: H22; assay: animal or person; settings: Mus musculus, H22, ip, 240 h, read-out: Inhibition

Structure (SMILES) | IC50 [1] [µM] | IC50 [2] [µM] | IC50 [3] [µM] | IC50 [4] [µM] | IC50 [5] [µM] | IC50 [6] [µM] | IC50 [7] [µM] | IC50 [8] [µM] | inhibition in vivo at 15 mg/kg/day [9] [%] | Activity [10] [g] | Activity [11] [g] | Activity [12] [%] | Activity [13] [%] | Activity [14] [%] | Activity [15] [%] | Activity [16] [g] | inhibition in vivo at 5 mg/kg/day [17] [%] | inhibition in vivo at 20 mg/kg/day [18] [%] | inhibition in vivo at 30 mg/kg/day [19] [%] | inhibition in vivo at 30 mg/kg/day [20] [%]
COc1ccc(-c2c[nH]c(=O)n2-c2cc(OC)c(OC)c(OC)c2)cc1 | 19.8 | > 50 | > 50 | > 50 | > 50 |  |  |  |  |  |  |  |  |  |  |  |  |  |  | 
COc1ccc(-c2cn(C(C)=O)c(=O)n2-c2cc(OC)c(OC)c(OC)c2)cc1OC | 12.2 | > 50 | > 50 | > 50 | > 50 | 43.4 | > 50 | > 50 |  |  |  |  |  |  |  |  |  |  |  | 
COc1ccc(-c2cn(C(=O)Nc3cc(OC)c(OC)c(OC)c3)c(=O)n2-c2cc(OC)c(OC)c(OC)c2)cc1OC | 6.5 | > 50 | > 50 | > 50 | > 50 | > 50 | > 50 | > 50 |  |  |  |  |  |  |  |  |  |  |  | 
COc1ccc(-c2cn(C(=O)Nc3cc(OC)c(OC)c(OC)c3)c(=O)n2-c2cc(OC)c(OC)c(OC)c2)cc1[N+](=O)[O-] | 19.7 | > 50 | > 50 | > 50 | > 50 | 7.2 |  |  |  |  |  |  |  |  |  |  |  |  |  | 
COc1ccc(-c2cn(C(C)=O)c(=O)n2-c2cc(OC)c(OC)c(OC)c2)cc1[N+](=O)[O-] | 5.6 | > 50 | 30.3 | 30.8 | 40.9 | > 50 | > 50 | 35.7 |  |  |  |  |  |  |  |  |  |  |  | 
COc1ccc(-c2cn(C(=O)Nc3cc(OC)c(OC)c(OC)c3)c(=O)n2-c2cc(OC)c(OC)c(OC)c2)cc1O | 15.4 | > 50 | > 50 | > 50 | > 50 | > 50 |  |  |  |  |  |  |  |  |  |  |  |  |  | 
COc1cc(-n2c(-c3ccccc3)cn(C(C)=O)c2=O)cc(OC)c1OC | 5.6 | 9.6 | > 50 | > 50 | > 50 | > 50 | > 50 | > 50 |  |  |  |  |  |  |  |  |  |  |  | 
COc1ccc(-c2cn(C(=O)Nc3cc(OC)c(OC)c(OC)c3)c(=O)n2-c2cc(OC)c(OC)c(OC)c2)cc1 | 5.4 | 3.5 | 49.7 | > 50 | > 50 | 3.8 | > 50 | > 50 |  |  |  |  |  |  |  |  |  |  |  | 
COc1ccc(-c2c[nH]c(=O)n2-c2cc(OC)c(OC)c(OC)c2)cc1N | 10.3 | > 50 | 49.8 | > 50 | > 50 | 49.2 | > 50 | > 50 |  |  |  |  |  |  |  |  |  |  |  | 
COc1cc(-n2c(-c3ccc([N+](=O)[O-])cc3)cn(C(C)=O)c2=O)cc(OC)c1OC | 7.2 | 49.6 | 32.9 | > 50 | 49.6 | 26.6 | > 50 | > 50 |  |  |  |  |  |  |  |  |  |  |  | 
COc1cc(-n2c(-c3ccc(F)cc3F)cn(C(C)=O)c2=O)cc(OC)c1OC | 7.6 | > 50 | 34.3 | > 50 | 24.1 | > 50 | 49.3 | 36.2 |  |  |  |  |  |  |  |  |  |  |  | 
COc1ccc(-c2cn(C(=O)Nc3cc(OC)c(OC)c(OC)c3)c(=O)n2-c2cc(OC)c(OC)c(OC)c2)cc1N | 3.1 | 9.4 | 10 | > 50 | 11.1 | 5.8 | > 50 | 10.1 |  |  |  |  |  |  |  |  |  |  |  | 
COc1cc(-n2c(-c3ccc(Cl)cc3)cn(C(C)=O)c2=O)cc(OC)c1OC | 4.9 |  |  | > 50 | > 50 | > 50 |  |  |  |  |  |  |  |  |  |  |  |  |  | 
COc1ccc(-c2c[nH]c(=O)n2-c2cc(OC)c(OC)c(OC)c2)cc1OC | 38.8 | > 50 | > 50 | > 50 | > 50 |  |  |  |  |  |  |  |  |  |  |  |  |  |  | 
COc1cc(-n2c(-c3ccc(O)cc3)c[nH]c2=O)cc(OC)c1OC | 20 | > 50 | 30.2 | > 50 | > 50 | > 50 | > 50 | > 50 |  |  |  |  |  |  |  |  |  |  |  | 
COc1ccc(-c2c[nH]c(=O)n2-c2cc(OC)c(OC)c(OC)c2)cc1[N+](=O)[O-] | 14.3 | > 50 | > 50 | > 50 | > 50 |  |  |  |  |  |  |  |  |  |  |  |  |  |  | 
COc1cc(-n2c(-c3ccc(Br)cc3)cn(C(C)=O)c2=O)cc(OC)c1OC | 0.2 | 0.9 | 3.1 | 3.8 | 1.3 | 1 | 10.6 | 1.2 | 55.3 | 26.8 | 27.6 | 31 | 54 | 45.6 | 78.6 | 35.1 | 29.4 | 55.5 |  | 
COc1ccc(-c2cn(C(C)=O)c(=O)n2-c2cc(OC)c(OC)c(OC)c2)cc1 | 5.5 | 9.5 | 19.7 | > 50 | 17.8 | 0.2 | > 50 | 9.5 |  |  |  |  |  |  |  |  |  |  |  | 
COc1cc(NC(=O)n2cc(-c3ccc(O)cc3)n(-c3cc(OC)c(OC)c(OC)c3)c2=O)cc(OC)c1OC | 6.3 | > 50 | 3 | > 50 | 2.5 | 10.4 | > 50 | > 50 |  |  |  |  |  |  |  |  |  |  |  | 
COc1ccc(-c2cn(C(C)=O)c(=O)n2-c2cc(OC)c(OC)c(OC)c2)cc1N | 0.4 | 49.3 | 21.4 | > 50 | 1.1 | 0.5 | 43.4 | 0.6 |  |  |  |  |  |  |  |  |  |  |  | 
O=P1(N(CCCl)CCCl)NCCCO1 (centres undefined) [CYCLOPHOSPHAMIDE ANHYDROUS] |  |  |  |  |  |  |  |  |  |  |  |  |  |  |  |  |  |  | 63.5 | 36.2
CC(=O)O[C@@]12CO[C@@H]1C[C@H](O)[C@@]1(C)C(=O)[C@H](O)C3=C(C)[C@@H](OC(=O)[C@H](O)[C@@H](NC(=O)OC(C)(C)C)c4ccccc4)C[C@@](O)([C@@H](OC(=O)c4ccccc4)[C@H]21)C3(C)C [DOCETAXEL] |  |  | 54.8 |  | 1.7 | 8.5 | 4 |  |  |  |  |  |  |  |  |  |  |  |  | 
